# SUMO1-SIM PPI: modulators of human SUMO1-mediated protein-protein interactions. SUMO1 binding to a labelled peptide, TR-FRET, 1 h. inhibition, % at 20 µM. AID 602429. 0.33% of 360,000 active; in the data active = inhibition above about 37%
# Scp1 inh: Scp-1 (human) phosphatase inhibition; inhibition, % at 20 µM; 0.88% of 340,000 active; Recombinant Scp1, phosphopeptide, malachite green phosphate absorbance;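 active = inhibition above about 50% at 20 µM, limit read from the data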;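 note: plate controls were DMSO wells with enzyme for no effect and wells lacking enzyme for full effect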
#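 Times: enzyme reaction 45 min at room temperature, colour 5 min, stabilisation 30 min. Material: SCP-1 catalytic fragment, aa 76-261. Medium: Acidic Tris acetate buffer with magnesium and detergent. Signal: colorimetric free-phosphate detection, absorbance 630 nm. Read-out basis: % inhibition of SCP-1 phosphate liberation. Reagent: Phosphorylated 17-residue peptide substrate.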
# LMPTP inh: LMPTP (human) inhibition | P24666 | recombinant LMPTP-A, OMFP fluorogenic substrate, fluorescence intensity | 0.22% of 360,000 active | inhibition, % at 20 µM;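 active = compounds that cut the enzyme signal by at least half of the control window in the single-dose screen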;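 note: plate controls were DMSO wells with enzyme plus substrate for no effect and substrate without enzyme for full effect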
#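 Test system – LMPTP-A enzyme · Amount – LMPTP-A at 0.625 nM final in the reaction · Buffer or medium – Bis-Tris pH 6.0, DTT, detergent · Reagent – OMFP 400 µM · Doses – single 20 µM dose · Schedule – reaction 50 min, room temperature, dark · Detection – fluorescence intensity of OMFP turnover product · Evaluation – percent inhibition versus substrate-only and uninhibited controls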
# STEP block: STEP (human) phosphatase inhibition; recombinant STEP, OMFP fluorogenic substrate, fluorescence; 0.25% of 360,000 active; inhibition, % at 20 µM;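 active = inhibition at 20 µM, scaled per plate between control wells, above about 37%, limit read from the data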;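 note: 0% = DMSO with enzyme and substrate and 100% = substrate only without enzyme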
#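 Also added – OMFP at 25 µM · Test system – STEP tyrosine phosphatase · Technique – FITC-channel fluorescence of OMFP product · Schedule – 20 min at room temperature, dark · Evaluation – control-normalized % inhibition with plate pattern correction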
# DNMT1 inh: inhibitors of human DNMT1. 0.83% of 360,000 active. DNMT1 molecular beacon, Hinp1I cleavage, fluorescence. AID 588458. P26358. inhibition (reported as % activation of signal), % at 10 µM; in the data active = inhibition above about 50%
# Target sequence (P26358 504-1616 limits assumed): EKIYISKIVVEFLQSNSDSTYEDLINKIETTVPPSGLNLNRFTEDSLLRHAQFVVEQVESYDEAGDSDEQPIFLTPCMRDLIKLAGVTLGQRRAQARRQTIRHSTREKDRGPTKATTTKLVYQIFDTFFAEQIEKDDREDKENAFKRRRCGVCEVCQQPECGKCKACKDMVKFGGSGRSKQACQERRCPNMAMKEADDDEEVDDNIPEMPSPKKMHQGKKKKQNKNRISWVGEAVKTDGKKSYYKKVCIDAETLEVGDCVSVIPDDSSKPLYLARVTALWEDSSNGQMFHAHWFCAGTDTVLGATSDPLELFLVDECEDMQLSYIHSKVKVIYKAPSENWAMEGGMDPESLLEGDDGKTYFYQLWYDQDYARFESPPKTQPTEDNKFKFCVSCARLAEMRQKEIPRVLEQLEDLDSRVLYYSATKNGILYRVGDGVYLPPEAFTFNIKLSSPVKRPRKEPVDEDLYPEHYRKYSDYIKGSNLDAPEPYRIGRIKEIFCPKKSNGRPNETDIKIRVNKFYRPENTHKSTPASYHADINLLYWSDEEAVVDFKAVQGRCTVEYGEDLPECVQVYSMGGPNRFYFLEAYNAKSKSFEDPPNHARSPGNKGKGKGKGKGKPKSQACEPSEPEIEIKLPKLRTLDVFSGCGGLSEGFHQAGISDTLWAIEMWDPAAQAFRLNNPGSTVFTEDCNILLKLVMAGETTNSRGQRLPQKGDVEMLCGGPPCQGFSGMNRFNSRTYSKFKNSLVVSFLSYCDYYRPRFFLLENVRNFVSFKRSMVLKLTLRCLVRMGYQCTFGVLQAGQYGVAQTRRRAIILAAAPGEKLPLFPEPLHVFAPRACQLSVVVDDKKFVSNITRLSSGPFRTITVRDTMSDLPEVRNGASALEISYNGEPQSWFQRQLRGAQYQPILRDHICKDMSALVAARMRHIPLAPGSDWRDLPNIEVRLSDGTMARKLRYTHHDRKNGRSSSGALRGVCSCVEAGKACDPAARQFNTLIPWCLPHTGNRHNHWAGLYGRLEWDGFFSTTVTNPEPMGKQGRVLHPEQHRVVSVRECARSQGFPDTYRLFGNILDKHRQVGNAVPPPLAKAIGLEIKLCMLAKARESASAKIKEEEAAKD
# Scp1 confirm: confirmation of human Scp-1 phosphatase inhibitors; shares compounds with Scp1 inh; recombinant SCP-1 catalytic domain, phosphate release, malachite green absorbance; inhibition, % at 20 µM; 61% of 2,500 active; AID 540281;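 note: plate controls were DMSO with enzyme for no effect and buffer wells lacking enzyme for full effect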
# Scp-1 MG ctr: counter-screen for Scp-1 inhibitors: colorimetric interference; shares compounds with Scp1 inh; Colorimetric interference counterscreen, malachite green absorbance 630 nm; apparent inhibition (interference), % at 20 µM; 2,500 tested, under 10 active; AID 540313;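 note: compounds added after enzyme reaction finished so only phosphate colour detection is probed; plate controls were DMSO wells with completed Scp-1 reaction for no effect and substrate wells lacking enzyme for full effect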
# Scp1 DSF: Scp-1 (human) binding by thermal shift | shares compounds with Scp1 inh | Recombinant SCP1, Sypro Orange thermal shift Tm | thermal shift relative to vanadate control, % at 40 µM | 25% of 1,500 active;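 active = substances whose mean melting-temperature shift, as a percentage of the reference inhibitor's shift, reaches about 5.3%, limit read from the data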;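 note: 0% = Tm of DMSO wells and 100% = Tm with sodium orthovanadate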
# DNMT1 confirm: DNMT1 inhibition confirmation, single concentration; DNMT1 molecular beacon HinP1I cleavage, fluorescence; 8% of 2,300 active; shares compounds with DNMT1 inh; inhibition, % at 10 µM;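 active = average inhibition of at least 30% in the single-concentration confirmation test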
# Beacon interf: shows spectral interference in the DNMT1 beacon assay; 1% of 2,300 active; DNMT1 molecular beacon spectral interference counterscreen, fluorescence 485/520; shares compounds with DNMT1 inh; AID 602387; activation (fluorescence interference), % at 10 µM;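 active = activation of at least 30% at 10 µM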;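 note: DNMT1 catalytic domain with a HinP1I cleavage step and a FAM/dabcyl DNA beacon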
# STEP inh conf: STEP (human) phosphatase inhibition, single concentration confirmation | shares compounds with STEP block | recombinant STEP, OMFP fluorogenic substrate, fluorescence | inhibition, % at 20 µM | 32% of 520 active; call rule not given here;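 note: 0% = enzyme with substrate plus DMSO and 100% = substrate without enzyme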
# Numbers without * were called inactive; nt = no result shown. Only some compounds are listed: those with a hit (about 1.7% of all), similar ones and a draw of the others.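 Rule for the calls, unless noted: active = inhibition of at least 30% at 20 µM; inactive = the rest.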
SMILES,SUMO1-SIM PPI,Scp1 inh,LMPTP inh,STEP block,DNMT1 inh,Scp1 confirm,Scp-1 MG ctr,Scp1 DSF,STEP inh conf,others
CC(=O)Nc1ccc(C=NNc2ccc(S(=O)(=O)Nc3ccccc3C(=O)O)cc2[N+](=O)[O-])cc1,19,2,6,2,-15,nt,nt,nt,nt,
Cc1cc2c(cc1S(=O)(=O)NC1CCCCC1C)OCC(=O)N2 (centres undefined),-5,0,0,1,-2,nt,nt,nt,nt,
Brc1ccsc1-c1csc(-c2ccncc2)n1,-41,-1,3,-1,-8,nt,nt,nt,nt,
C[N+]1(CC(=O)OCCCc2ccccc2)CCCCC1,1,24,-1,-1,-1,nt,nt,nt,nt,
O=C(N/N=C/c1ccc(Cl)c([N+](=O)[O-])c1)c1ccc2c(c1)OCCO2,80*,105*,89*,94*,80*,78*,-14,-12,46*,DNMT1 confirm=9;Beacon interf=-2
O=C(COc1ccc2c3c(c(=O)oc2c1)CCCC3)NCc1ccncc1,-5,-5,-1,0,4,nt,nt,nt,nt,
O=C(Cc1ccc(S(=O)(=O)N2CCOCC2)s1)Nc1nc2c(s1)CCCC2,22,64*,15,21,89*,74*,-4,11*,nt,DNMT1 confirm=10;Beacon interf=2
Cc1c(CC(=O)O)c(=O)oc2c(C)c3occ(-c4ccc(Br)cc4)c3cc12,23,52*,2,69*,4,62*,-7,-17,6,
CCOC(=O)c1ccc2ncc(C(=O)OCC)c(NCCN(C)C)c2c1,-4,-10,-2,-4,9,nt,nt,nt,nt,
Cc1ccc(S(=O)(=O)N2CCN(C(=O)Cc3c(F)cccc3Cl)CC2)cc1,1,-6,0,-1,-2,nt,nt,nt,nt,
Cc1csc2nc(NC(=O)c3ccccc3)sc(=O)c12,-7,87*,57*,79*,24,70*,-15,-8,16,
Cc1ccccc1NCC(=O)N=Nc1c(O)[nH]c2ccc([N+](=O)[O-])cc12,-14,1,0,4,-6,nt,nt,nt,nt,
CCn1c(=S)sc2c(=O)n(CC(=O)Nc3ccccc3C(F)(F)F)c(C)nc21,8,68*,67*,87*,28,26,-17,nt,8,
N=C1S/C(=C\c2ccc(O)cc2)C(=O)N1c1ccc(F)cc1,-4,78*,69*,78*,20,52*,-13,19*,12*,
COc1ccc(CNC(=O)c2cc3cc(OC)ccc3oc2=O)cc1,-35,-5,1,1,4,nt,nt,nt,nt,
Cc1cc2oc(C(=O)NCCc3ccc(S(N)(=O)=O)cc3)c(C)c2cc1C,3,85*,50*,8,79*,71*,-16,-11,nt,DNMT1 confirm=3;Beacon interf=2
O=C(CSc1nnc2c(n1)[nH]c1ccc(F)cc12)NCc1ccc(F)cc1,-2,65*,12,60*,5,25,-10,nt,-4,
CCN(c1ccccc1)S(=O)(=O)c1cc(C(=O)OCC(=O)c2c(N)n(C)c(=O)n(C)c2=O)ccc1C,19,62*,26,46*,93*,63*,-19,-4,70*,DNMT1 confirm=3;Beacon interf=1
CCOc1cc(/C=N/N=C2/NC(=O)C(CC(=O)O)S2)ccc1OCc1ccc(Cl)cc1Cl (centres undefined),12,75*,84*,64*,8,65*,-16,-2,13*,
Cc1ccc(NC(=O)COC(=O)C2CCC(=O)N2)c(S(=O)(=O)N2CCOCC2)c1 (centres undefined),-1,3,-1,-1,9,-1,-5,nt,nt,
COc1cccc2cc(C(=O)NNC(=O)c3ccc(Br)cc3)c(=O)oc12,-11,99*,44,82*,7,55*,-13,0,0,
CCOc1ccc(CNC(=O)CS(=O)(=O)Cc2nc(-c3ccc(OC)cc3)oc2C)cc1,-9,-19,1,2,-1,nt,nt,nt,nt,
O=[N+]([O-])c1cccc(N/N=C/c2cccc(O)c2O)c1,-8,-9,24,2,-26,nt,nt,nt,nt,
CCCN1CCN(CCCNC(=O)Cn2cc3c(n2)CCCC3)CC1,3,-8,-6,-1,-3,nt,nt,nt,nt,
C[C@H](CO)N1C[C@H](C)[C@@H](CN(C)S(=O)(=O)c2ccccc2)Oc2ccc(NS(=O)(=O)c3cccs3)cc2C1=O,-6,-8,-1,0,2,nt,nt,nt,nt,
SMILES,SUMO1-SIM PPI,Scp1 inh,LMPTP inh,STEP block,DNMT1 inh,Scp1 confirm,Scp-1 MG ctr,Scp1 DSF,STEP inh conf,others
Cc1c(CC(=O)O)c(=O)oc2c(C)c(OCc3ccc(F)cc3Cl)ccc12,84*,64*,85*,98*,-1,68*,-19,-26,62*,
O=C(N/N=C/c1cccnc1)c1ccc(NC(=O)c2cccc(Cl)c2)cc1,61*,70*,21,94*,-12,72*,-12,8.4*,61*,
CCC1=NN2C(=N)/C(=C\c3ccc(OCc4cc(=O)n5nc(CC)sc5n4)c(OC)c3)C(=O)N=C2S1,44*,75*,3,0,87*,51*,-8,3,nt,DNMT1 confirm=15;Beacon interf=0
O=C1NC(=S)N(C(=O)c2ccc(F)cc2)/C1=C/c1cccnc1,-18,95*,18,43*,4,56*,-17,3,14,
C/C(=N\NC(=O)c1ccccc1O)c1ccc(NC(=O)Cc2ccccc2)cc1,37,101*,59*,84*,0,84*,-15,0,79*,
O=C(N/N=C/c1ccc(Cl)cc1)c1ccc2c(c1)OCO2,15,103*,39,93*,9,91*,-4,-26,18,
O=C(N/N=C/c1ccc(OC(=O)c2cccs2)cc1)c1cccc(F)c1,-2,95*,68*,43*,64*,77*,-16,-31,28*,DNMT1 confirm=-1;Beacon interf=4
Cc1nnsc1-c1c(C(=O)N2CCOCC2)c(C)nn1-c1ccccc1,10,-4,0,-1,-2,nt,nt,nt,nt,
Cc1nc(NC(=O)C2CC2)sc1C(=O)Nc1ccccc1,-1,-4,0,2,-2,nt,nt,nt,nt,

# Compound activity deposited in PubChem BioAssay by Sanford-Burnham Center for Chemical Genomics.
